Tests used:
C7 = molecular target: T1, C7 (Homo sapiens, UniProt P55210); assay: Differential scanning fluorimetry; assay type: binding; conditions: DICA-saturated C7 plus Ac-DEVD-CMK
T1 sequence (P55210 24-198 limits assumed): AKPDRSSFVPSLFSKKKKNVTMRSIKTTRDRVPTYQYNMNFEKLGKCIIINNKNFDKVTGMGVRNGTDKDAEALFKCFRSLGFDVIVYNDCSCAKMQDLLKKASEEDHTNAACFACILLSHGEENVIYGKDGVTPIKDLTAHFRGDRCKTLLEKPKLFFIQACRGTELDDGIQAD
T1 sequence (P55210 207-303 limits assumed): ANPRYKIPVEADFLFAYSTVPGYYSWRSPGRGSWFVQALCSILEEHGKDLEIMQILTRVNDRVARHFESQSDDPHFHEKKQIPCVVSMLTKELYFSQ

C7 wt = molecular target: T2, C7 wt (Homo sapiens, UniProt P55210); assay: Fluorometric stopped-flow pre-steady state kinetics assay; assay type: biochemical; conditions: with increasing concentrations of inhibitor
T2 sequence (P55210 24-198 limits assumed): T1 sequence (P55210 24-198 limits assumed)
T2 sequence (P55210 207-303 limits assumed): T1 sequence (P55210 207-303 limits assumed)
Procedure, shortened: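 Fluorescence stopped-flow on wild-type caspase-7. Progress curves were recorded with test compound at 6 to 500 uM or with DMSO alone, and a covalent allosteric inhibitor served as the assay-development control. Each curve was fitted individually to a pre-steady-state burst equation plus linear steady-state rate to give burst amplitude and k_burst. SE comes from a 95% confidence interval.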

Caspase-7 wt = molecular target: T3, Caspase-7 wt (Homo sapiens, UniProt P55210); assay: Fluorometric steady-state kinetics assay; assay type: biochemical; conditions: C7 pre-saturated with DICA (DICA-C7)
T3 sequence (P55210 24-198 limits assumed): T1 sequence (P55210 24-198 limits assumed)
T3 sequence (P55210 207-303 limits assumed): T1 sequence (P55210 207-303 limits assumed)
Procedure, shortened: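 Fluorometric steady-state kinetic assays on wild-type C7 and wild-type C3. Both IC50 and Ki were derived. Ki came from fitting a non-competitive inhibitor equation. Values are reported with confidence intervals at the 95% level.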

In the case of `O=C(COc1ccc(Cl)cc1Cl)NCCS` [DICA, 2-(2,4-Dichlorophenoxy)-N-(2-mercaptoethyl)-acetamide, reference compound], the “formation of physical enzyme-substrate-inhibitor (ESI) complex” value (C7) is reported as “able to physically bind substrate and DICA simultaneously”, the burst amplitude (C7 wt) is reported as “decrease” and the “burst phase rate constant (kburst)” value (C7 wt) is reported as “no change”. For the same compound, the “turnover of Ac-DEVD-AFC substrate” value (Caspase-7 wt) was “no turnover”.

Reference: paper PMC11596327 (Chemistry (Weinheim an der Bergstrasse, Germany), 2023)
